Inconclusive results are not listed.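 The calls were made as follows, unless noted: active = viability at or below 27.92% in each of two runs, the all-compound median minus 4 SD; inconclusive = no clear call, values can overlap the other calls; inactive = the rest.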
Experiments:
[1] = OD615 S. cerevisiae growth inhibition, permissive medium, pilot counter-assay, permissive growth control for S. cerevisiae lifespan shortening project (AID 705;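 active = growth inhibition above 25% in both replicates, a cutoff set 3 SD above the mean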); conditions: OD615, 24 h, at 10 µM, stronger effect = higher value
In short: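 Material: engineered DeaD yeast; Compound: one dose 10 µM, DMSO 0.25% final; Detection: absorbance (optical density) at 615 nm; Buffer or medium: permissive raffinose/galactose medium; Timing: 24 h exposure, 30 °C.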

[2] = Restrictive medium S. cerevisiae growth inhibition, OD615, pilot screen of yeast lifespan reduction project, restrictive growth control (AID 706;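 active = growth inhibition above a set limit, 3 SD over mean compound inhibition, in both replicates, cut at about 43% in these data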;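 also: modified DeaD lifespan yeast strain shifted to restrictive glucose medium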); conditions: OD615, 48 h, at 10 µM, stronger effect = higher value
In short: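 Buffer or medium: restrictive glucose medium (CSMM-D); test system: modified S. cerevisiae; doses: single dose of 10 µM compound final, 0.25% DMSO; schedule: 48 h compound exposure at 30 °C; detection: absorbance (optical density) measured at 615 nm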

[3] = viability gain of MRP-1-high H69AR cells under doxorubicin, pilot screen, MRP-1 activator project, CellTiter-Glo, duplicate (AID 807;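 active = viability increase at or above a cutoff of the median across tested compounds plus 3 SD, cut at about 8.5% in these data, passing the limit was not always enough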;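 also: compound pretreatment 18-22 h then 72 h combined with doxorubicin; 0% = doxorubicin alone and 100% = vehicle without doxorubicin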); conditions: H69AR viability with doxorubicin, CellTiter-Glo luminescence; at 10 µM; stronger effect = higher value
[4] = growth suppression of PTEN-deleted HCT116, pilot screen, cell-based, HCT116 clonal line, CellTiter-Glo (AID 824); conditions: 60 h, at 10 µM, stronger effect = lower value;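 also: 0% = 20 µM Hyamine control and 100% = vehicle cell control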
[5] = inhibitors of the yeast RAM network, pilot screen, dse1pr::URA3 reporter, 5-FOA selection (AID 869;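 active = inhibition over a set limit, the all-compound mean plus 3 SD, in both replicate runs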;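 also: 0% = DMSO wells with no growth and 100% = 10 µM 1-NA-PP1 with full growth; RAM network block rescues cells from 5-FOA so hits raise OD615 growth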); conditions: S. cerevisiae dse1pr::URA3 5-FOA growth, OD615, 2 d; at 10 µM; stronger effect = higher value; strain carries analog-sensitive mutant Cbk1 kinase
[6] = RAM signaling pathway blockade in yeast – S. cerevisiae, Pdr1DBD-CYC8 efflux-inhibited sensitized strain, primary screen (AID 1298;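 active = RAM network inhibition above 8.4% in each of two replicates, 3 SD over the compound average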;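 also: 0% = DMSO untreated cells without growth and 100% = 10 µM 1-NA-PP1 full growth; higher means more yeast growth rescued from 5-FOA killing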); conditions: S. cerevisiae cbk1-as DSE1-URA3 strain, 5-FOA growth OD615, 2 d; at 50 µM; stronger effect = higher value

COc1ccc(OC)c2c(C)cc(N3CCCN(C)CC3)nc12
inactive: growth inhibition [1] 3.26% | growth inhibition [2] -3.9% | viability increase [3] -4.81% | viability [4] 85.9% | inhibition [5] 0.015% | RAM network inhibition [6] 0%

CCN1CCN(c2cc(C)c3cc(NC(=O)c4ccc5c(c4)OCO5)ccc3n2)CC1
inactive: growth inhibition [1] -12.3% | growth inhibition [2] -7.6% | viability increase [3] -8.06% | viability [4] 47.2% | inhibition [5] -0.365% | RAM network inhibition [6] 3.21%

O/N=C1\CCCc2oc3c(c21)CCCC3
inactive: growth inhibition [1] -7.12% | growth inhibition [2] -2.73% | viability increase [3] -1.84% | viability [4] 97.5% | inhibition [5] 2.48% | RAM network inhibition [6] 1.89%

c1coc(CNc2c3c(nc4ncnn24)CCCC3)c1
inactive: growth inhibition [1] 0.96% | growth inhibition [2] 6.76% | viability increase [3] -1.88% | viability [4] 93.1% | inhibition [5] -0.155% | RAM network inhibition [6] 1.39%

Source: PubChem BioAssay
